High-throughput results as filed in PubChem.
INS-1E ATP HTS – protection of INS-1E cells from cytokine death, primary screen, ATP luminescence, single point; protection from cytokine-induced ATP loss, % at 10 µM; INS-1E cytokine-induced death, 48 h; normalised: neutral wells 0, positive control 100; 0.1% of 20,000 active;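 active means mean replicate protection from cytokine-induced ATP loss at least 50% and at least 75% of replicates each reaching 50%; inconclusive means meets only one of the two criteria, mean or replicate share; inactive means fails both the mean and replicate share criteria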
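Assay system – rat INS-1E insulinoma cell line · Quantity – 8000 cells per well · Buffer or medium – RPMI without phenol red, 5% FBS · Schedule – 48 h co-treatment, 10 min post-lysis read · Technique – luminescent ATP assay (CellTiter-Glo)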
T cruzi HTS – inhibitors of intracellular Trypanosoma cruzi, primary screen, cell-based, plate reader, single point, set 2; intracellular Trypanosoma cruzi in host cells; activity score (inhibition), % at 5.01 µM; 4.9% of 22,000 active; in the data active means activity score above about 55%; inconclusive means no clear call, values can overlap the other calls;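 further: parasites and compound incubated about four days before reading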
A1 apoptosis 2 – A1 inhibitors via caspase activation, primary screen, cell-based, luminescence, HTS, two replicates; MEF A1-2A-BIM cells, caspase-Glo luminescence, 3 h; percent of clofoctol response, DMSO zero; caspase activation, % (test concentration not listed); 24,000 tested, under 10 active; in the data active means caspase activation above about 5.9%; inconclusive means no clear call, values can overlap the other calls; inactive means below about 2.2%
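Material: mouse embryonic fibroblasts co-expressing A1 and BIM (A1-2A-BIM), primed for A1 dependence / Quantity: 2500 cells/well / Buffer or medium: RPMI-1640 growth medium with 10% FBS / Doses: 50 nL compound per well, pinned / Schedule: 3 h compound exposure at 37 °C / Signal: Caspase-Glo luminescence (DEVD substrate) / Measure: Caspase-3/7 activation, seen as rise in luminescence signal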
Hits are given with their value; . = inactive; ? = inconclusive; / = no result given. This is one part of a sample in which hits are shown more often than they occur.

SMILES | INS-1E ATP HTS | T cruzi HTS | A1 apoptosis 2
C[C@@H]1CN([C@H](C)CO)C(=O)Cc2cc(NC(=O)Nc3ccc4c(c3)OCO4)ccc2O[C@H]1CN(C)Cc1ccccc1 | . | . | .
CC1=C(C/C=N/NC(=O)CCCCCC(=O)O)C(C)(C)CCC1 | . | . | /
Cc1ccc(S(=O)(=O)N(C)C[C@H]2Oc3c(NC(=O)Nc4ccc(C(F)(F)F)cc4)cccc3C(=O)N([C@H](C)CO)C[C@@H]2C)cc1 | . | . | /
C[C@H](CO)N1C[C@H](C)[C@H](CN(C)C(=O)Nc2cccc3ccccc23)Oc2ncc(-c3ccc(F)cc3)cc2C1=O | . | . | .
C[C@@H]1CN([C@@H](C)CO)C(=O)c2cccc(NC(=O)c3ccc(-c4nccs4)cc3)c2O[C@H]1CN(C)C(=O)Nc1ccc(C(F)(F)F)cc1 | . | 68 | /
C[C@H](CO)N1C[C@H](C)[C@H](CN(C)Cc2ccc(C(F)(F)F)cc2)Oc2ccc(NC(=O)Cc3cn(C)c4ccccc34)cc2C1=O | / | . | .
COC(=O)CCCCCCC(=O)N/N=C/[C@H](O)[C@@H](O)[C@H](O)[C@H](O)CO | . | . | .
O=C(NO)c1ccc(C(=O)N/N=C/c2ccc(O)c(O)c2)cc1 | . | . | /
Cc1ccc(S(=O)(=O)Nc2cccc3c2O[C@@H](CN(C)Cc2ccc(-c4ccccc4)cc2)[C@@H](C)CN([C@@H](C)CO)C3=O)cc1 | . | 73.9 | /
C[C@H]1CN([C@@H](C)CO)C(=O)c2cccc(NC(=O)C3CCCCC3)c2O[C@@H]1CN(C)Cc1ccc(Oc2ccccc2)cc1 | . | 67 | /
COc1ccc(Br)cc1/C=N/NC(=O)c1ccccc1O | . | . | .
C=CCOC(=O)[C@H]1[C@@H]2C(=O)O[C@@H](c3ccccc3)[C@@H](c3ccccc3)N2[C@@H](c2ccc(OCCOC(=O)[C@H]3C[C@H]4C(=O)N[C@@H](CCCCNC(C)=O)C(=O)N4[C@H]3c3ccc(O)cc3)cc2)[C@]12C(=O)Nc1ccccc12 | / | / | .
C[C@H](CO)N1C[C@H](C)[C@@H](CN(C)S(=O)(=O)c2cccs2)Oc2c(NC(=O)Nc3ccc(C(F)(F)F)cc3)cccc2C1=O | . | . | .
C[C@@H]1CN([C@H](C)CO)C(=O)c2cccc(NC(=O)c3ccncc3)c2O[C@H]1CN(C)Cc1ccc(C(=O)O)cc1 | . | . | .
CC(C)=CCC[C@H](C)C/C=N/NC(=O)c1cccc(C(=O)NO)c1 | . | . | .
COc1cccc(/C=C2\SC(=S)N(CCCC(=O)O)C2=O)c1 | / | / | .
O=C(CCCCC(=O)N/N=C/c1c(F)c(F)c(F)c(F)c1F)NO | . | . | .
CC(C)(C)OC(=O)NC/C=N/NC(=O)CCCCCC(=O)O | . | . | .
COc1ccc(S(=O)(=O)N(C)C[C@H]2Oc3ccc(NC(=O)Nc4ccc(C(F)(F)F)cc4)cc3CC(=O)N([C@H](C)CO)C[C@H]2C)cc1 | . | 64.7 | .
C[C@H](CO)N1C[C@H](C)[C@@H](CN(C)Cc2ccccc2)Oc2c(NC(=O)c3ccncc3)cccc2C1=O | . | 79 | /
CC(=O)[C@]12O[C@]3(COC[C@H](c4ccccc4)N3C1=O)[C@@H]1C(=O)N(C)C(=O)[C@@H]12 | / | / | .
COC(=O)CCCCCCC(=O)N/N=C/[C@@H](O)[C@@H](O)[C@H](O)[C@H](O)CO | . | . | .
C[C@H](CO)N1C[C@H](C)[C@H](CN(C)S(=O)(=O)c2ccc(F)cc2)Oc2ncc(C#Cc3ccccc3)cc2C1=O | / | 62 | /
COc1ccc(S(=O)(=O)Nc2ccc3c(c2)C(=O)N([C@H](C)CO)C[C@@H](C)[C@H](CN(C)Cc2ccc(C(F)(F)F)cc2)OCCCC[C@@H](C)O3)cc1 | / | / | .
C[C@H]1CN([C@@H](C)CO)C(=O)c2cc(NC(=O)Nc3ccc(C(F)(F)F)cc3)ccc2O[C@@H]1CN(C)S(=O)(=O)c1cccs1 | . | . | /
SMILES | INS-1E ATP HTS | T cruzi HTS | A1 apoptosis 2
Cc1cc(C(=O)Nc2cccc3c2O[C@H](CN(C)CC2CC2)[C@H](C)CN([C@@H](C)CO)C3=O)n(C)n1 | . | 60.7 | .
Cc1ccc(S(=O)(=O)Nc2ccc3c(c2)CC(=O)N([C@H](C)CO)C[C@@H](C)[C@@H](CN(C)S(=O)(=O)c2ccc(Cl)cc2)O3)cc1 | . | 66 | .
O=C(NO)c1cccc(C(=O)N/N=C/c2ccc(Br)cc2)c1 | . | . | /
C[C@H](CO)N1C[C@H](C)[C@H](CN(C)CC2CCCCC2)Oc2c(NC(=O)c3ccncc3)cccc2C1=O | . | . | /
C[C@H]1CN([C@@H](C)CO)C(=O)c2cccc(NC(=O)CCCCCC(=O)Nc3ccccc3N)c2O[C@@H]1CN(C)Cc1ccc2c(c1)OCO2 | . | 72 | /
C/C=C/[C@H](CC(=O)N(CCO)Cc1ccccc1)[Si](C)(C)c1ccc(OC)cc1 | / | / | .
C[C@H](CO)N1C[C@H](C)[C@H](CN(C)S(=O)(=O)c2ccc(F)cc2)Oc2ncc(C#Cc3ccc(C(F)(F)F)cc3)cc2C1=O | / | 85 | .
C[C@@H]1CCCCO[C@H](CN(C)C)[C@@H](C)CN([C@H](C)CO)C(=O)c2cc(NS(=O)(=O)c3cn(C)cn3)ccc2O1 | . | . | .
CC(C)(C)OC(=O)NC1(/C=N/NC(=O)c2ccccc2O)CCCC1 | . | . | /
C[C@@H]1CN([C@@H](C)CO)C(=O)c2cccc(NS(=O)(=O)c3ccc(Cl)cc3)c2O[C@@H]1CN(C)Cc1ccc(Oc2ccccc2)cc1 | . | 67 | .
C[C@@H]1CN([C@@H](C)CO)C(=O)c2cccc(NC(=O)CCCCCC(=O)Nc3ccccc3N)c2O[C@H]1CN(C)Cc1ccc2c(c1)OCO2 | . | 59 | .
C[C@@H]1CN([C@H](C)CO)C(=O)c2cc(NC(=O)Cc3cn(C)c4ccccc34)ccc2O[C@@H]1CN(C)Cc1ccccc1 | . | . | /
C[C@H]1CN([C@@H](C)CO)C(=O)Cc2cc(NC(=O)c3ccncc3)ccc2O[C@H]1CN(C)Cc1ccc(-c2ccccc2)cc1 | . | 77.5 | /
CO[C@H]1O[C@H](CO)[C@@H](OC(=O)Nc2ccccc2)[C@H](OC(=O)Nc2ccccc2-c2ccccc2)[C@@H]1OC(=O)Nc1ccccc1-c1ccccc1 | / | / | .
C[C@@H]1CN([C@H](C)CO)C(=O)c2cc(NS(=O)(=O)c3ccc(F)cc3)ccc2O[C@@H](C)CCCCO[C@H]1CN(C)Cc1ccc(C(F)(F)F)cc1 | / | / | .
Cc1ccc(S(=O)(=O)Nc2ccc3c(c2)CC(=O)N([C@@H](C)CO)C[C@H](C)[C@H](CN(C)Cc2ccc(Cl)c(Cl)c2)O3)cc1 | . | . | /
COc1ccc(Br)c(/C=N/NC(=O)c2cccc(C(=O)NO)c2)c1 | . | . | .
O=C(O)CCCCCC(=O)N/N=C/c1ccoc1 | . | . | .
C[C@H]1CN([C@@H](C)CO)C(=O)Cc2cc(NC(=O)NC3CCCCC3)ccc2O[C@H]1CN(C)Cc1ccc(-c2ccccc2)cc1 | . | 67.3 | /
C[C@@H]1CN([C@H](C)CO)C(=O)c2cccc(NC(=O)c3ccncc3)c2O[C@H]1CN(C)CC1CC1 | . | 55.8 | .
